Key:
FM3A [1] = test: Mammalian cell cytotoxicity assessed against mouse mammary tumor FM3A cells; format: functional, cell-based
Outline: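 Mouse mammary tumor FM3A cells in culture used as a mammalian cytotoxicity control; EC50 determined by a previously reported protocol. Selectivity is the mean EC50 for FM3A cells divided by the mean EC50 for P. falciparum.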

Plasmodium falciparum = test: (§1) In vitro antimalarial activity against Plasmodium falciparum; format: functional, organism-based
FM3A [2] = test: as §1; format: functional
Mus musculus [3] = test: In vivo 50% effective dose tested against Plasmodium berghei NK65 infected mice (Mus musculus), after intraperitoneal administration; format: functional; details: ip
Outline: (§2)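 Mice infected with P. berghei, in groups of five, were given the compounds intraperitoneally in olive oil at various concentrations. Dosing was once daily on days 0–3. Parasitemia was determined on day 4, and ED values were derived by a previously reported protocol.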

Mus musculus [4] = test: In vivo 90% effective dose tested against Plasmodium berghei NK65 infected mice (Mus musculus), after intraperitoneal administration; format: functional; details: ip; outline: as §2
Mus musculus [5] = test: In vivo […] effective dose tested against Plasmodium berghei NK 65 infected mice (Mus musculus), after intraperitoneal administration; format: functional; details: ip; outline: as §2
Mus musculus [6] = test: In vivo 50% effective dose tested against Plasmodium berghei NK65 infected mice (Mus musculus), after oral administration.; format: functional
Outline: (§3)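 Mice infected with P. berghei, in groups of five, were given the compounds orally in olive oil at various concentrations. Dosing was once daily on days 0–3. Parasitemia was determined on day 4, and ED values were derived by a previously reported protocol.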

Mus musculus [7] = test: In vivo 90% effective dose tested against Plasmodium berghei NK65 infected mice (Mus musculus), after oral administration.; format: functional; outline: as §3

Q: How did the EC50 (FM3A [1]) turn out when C=C(C)COOC1(OOCC(=C)C)CCCCCCCCCCC1 was run?
A: 38000 nM

Q: And the EC50 (Plasmodium falciparum)?
A: 1500 nM

Q: And the Selectivity ratio (FM3A [2])?
A: 25

Q: For CCCOOC1(OC)CCCCCCCCCCC1, which EC50 (FM3A [1]) is on record?
A: > 37000 nM

Q: What about the EC50 (Plasmodium falciparum) of the same molecule?
A: 620 nM

Q: What about the Selectivity ratio (FM3A [2]) of the same molecule?
A: >60

Q: What does the source list for CCCCOOC1(OOC)CCCCCCCCCCC1?
A: ED50 (Mus musculus [3]): 35 mg/kg; EC50 (FM3A [1]): 20000 nM; ED90 (Mus musculus [4]): 80 mg/kg; EC50 (Plasmodium falciparum): 220 nM; Selectivity ratio (FM3A [2]): 91

Q: What does the source list for CCOOC1(OC)CCCCCCCCCCC1?
A: ED50 (Mus musculus [3]): > 100 mg/kg; EC50 (FM3A [1]): 26000 nM; EC50 (Plasmodium falciparum): 230 nM; Selectivity ratio (FM3A [2]): 113

Q: With COOC1(OOCCC(=O)O)CCCCCCCCCCC1 as the molecule, how does the EC50 (FM3A [1]) read?
A: 450 nM

Q: And the EC50 (Plasmodium falciparum)?
A: 5000 nM

Q: With COOC1(OOC(C)(C)OC)CCCCCCCCCCC1 as the molecule, how does the EC50 (FM3A [1]) read?
A: 7300 nM

Q: What about the EC50 (Plasmodium falciparum) of the same molecule?
A: 240 nM

Q: What about the Selectivity ratio (FM3A [2]) of the same molecule?
A: 30

Q: C=CCOOC1(OOCC=C)CCCCCCCCCCC1 was tested. Which EC50 (FM3A [1]) did it give?
A: 14000 nM

Q: What about the EC50 (Plasmodium falciparum) of the same molecule?
A: 1600 nM

Q: What about the Selectivity ratio (FM3A [2]) of the same molecule?
A: 9

Q: Which EC50 (FM3A [1]) does the source give for COOC1(OOCCCCCC(=O)O)CCCCCCCCCCC1 here?
A: 14000 nM

Q: And the EC50 (Plasmodium falciparum)?
A: 270 nM

Q: And the Selectivity ratio (FM3A [2])?
A: 52

Q: COOC1(OOCCCc2ccccc2)CCCCCCCCCCC1 was tested. Which EC50 (FM3A [1]) did it give?
A: 34000 nM

Q: What about the EC50 (Plasmodium falciparum) of the same molecule?
A: 1000 nM

Q: What about the Selectivity ratio (FM3A [2]) of the same molecule?
A: 34

Q: With C=C(C)COOC1(OOC)CCCCCCCCCCC1 as the molecule, how does the EC50 (FM3A [1]) read?
A: 17000 nM

Q: And the EC50 (Plasmodium falciparum)?
A: 1300 nM

Q: And the Selectivity ratio (FM3A [2])?
A: 13

Q: Which results are given for COOC1(OOCCCCCCO)CCCCCCCCCCC1?
A: ED50 (Mus musculus [3]): 30 mg/kg; EC50 (FM3A [1]): 1600 nM; ED90 (Mus musculus [4]): 60 mg/kg; EC50 (Plasmodium falciparum): 72 nM; Selectivity ratio (FM3A [2]): 22

Q: With COOC1(OOCCCCCCOC2CCOCC2)CCCCCCCCCCC1 as the molecule, how does the EC50 (FM3A [1]) read?
A: 7600 nM

Q: What about the EC50 (Plasmodium falciparum) of the same molecule?
A: 900 nM

Q: And the Selectivity ratio (FM3A [2])?
A: 8

Q: For C=CCCOOC1(OOC)CCCCCCCCCCC1, which EC50 (FM3A [1]) is on record?
A: 6000 nM

Q: And the EC50 (Plasmodium falciparum)?
A: 380 nM

Q: And the Selectivity ratio (FM3A [2])?
A: 16

Q: With COOC1(OOCCC(=O)OC)CCCCCCCCCCC1 as the molecule, how does the EC50 (FM3A [1]) read?
A: 1400 nM

Q: And the EC50 (Plasmodium falciparum)?
A: 230 nM

Q: What about the Selectivity ratio (FM3A [2]) of the same molecule?
A: 6

Q: For CCCCC(CCCC)(OC)OOCC, which EC50 (FM3A [1]) is on record?
A: > 48000 nM

Q: What about the EC50 (Plasmodium falciparum) of the same molecule?
A: 8600 nM

Q: What about the Selectivity ratio (FM3A [2]) of the same molecule?
A: >6

Q: Which results are given for C=C(C)COOC(CCCC)(CCCC)OOC?
A: EC50 (FM3A [1]): 15000 nM; EC50 (Plasmodium falciparum): 1600 nM; Selectivity ratio (FM3A [2]): 9

Q: What does the source list for CCOOC1(OOCC)CCCCCCCCCCC1?
A: ED50 (Mus musculus [5]): 64 mg/kg; ED50 (Mus musculus [3]): 41 mg/kg; EC50 (FM3A [1]): 10000 nM; EC50 (Plasmodium falciparum): 200 nM; Selectivity ratio (FM3A [2]): 50

Q: Which ED50 (Mus musculus [3]) does the source give for COOC1(OOC)CCCCCCCCCCC1 here?
A: 13 mg/kg

Q: And the ED50 (Mus musculus [6])?
A: 30 mg/kg

Q: And the EC50 (FM3A [1])?
A: 1500 nM

Q: What about the ED90 (Mus musculus [4]) of the same molecule?
A: 20 mg/kg

Q: What about the ED90 (Mus musculus [7]) of the same molecule?
A: 60 mg/kg

Q: What about the EC50 (Plasmodium falciparum) of the same molecule?
A: 86 nM

Q: And the Selectivity ratio (FM3A [2])?
A: 17

Q: Which ED50 (Mus musculus [3]) does the source give for COOC1(OC)CCCCCCCCCCC1 here?
A: 30 mg/kg

Q: And the EC50 (FM3A [1])?
A: 19000 nM

Q: And the ED90 (Mus musculus [4])?
A: 68 mg/kg

Q: What about the EC50 (Plasmodium falciparum) of the same molecule?
A: 80 nM

Q: And the Selectivity ratio (FM3A [2])?
A: 238

Q: Which results are given for C[C@@H]1CC[C@H]2[C@@H](C)C(=O)O[C@@H]3O[C@@]4(C)CC[C@@H]1[C@]32OO4 [ARTEMISININ]?
A: ED50 (Mus musculus [3]): 5.4 mg/kg; ED50 (Mus musculus [6]): 13 mg/kg; ED90 (Mus musculus [4]): 32 mg/kg; ED90 (Mus musculus [7]): 89 mg/kg; Selectivity ratio (FM3A [2]): 1000

Q: How did the EC50 (FM3A [1]) turn out when CCCCOOC1(OOCCCC)CCCCCCCCCCC1 was run?
A: 8500 nM

Q: What about the EC50 (Plasmodium falciparum) of the same molecule?
A: 2100 nM

Q: What about the Selectivity ratio (FM3A [2]) of the same molecule?
A: 4

Q: For CCOC(C)OOC1(OOC)CCCCCCCCCCC1 (stereo unspecified), which EC50 (FM3A [1]) is on record?
A: 12000 nM

Q: What about the EC50 (Plasmodium falciparum) of the same molecule?
A: 290 nM

Q: What about the Selectivity ratio (FM3A [2]) of the same molecule?
A: 41

Q: With COOC1(OOCCCCCCI)CCCCCCCCCCC1 as the molecule, how does the EC50 (FM3A [1]) read?
A: 86000 nM

Q: And the EC50 (Plasmodium falciparum)?
A: 740 nM

Q: What about the Selectivity ratio (FM3A [2]) of the same molecule?
A: 116

Q: Which results are given for CCCOOC1(OOCCC)CCCCCCCCCCC1?
A: EC50 (FM3A [1]): 12000 nM; EC50 (Plasmodium falciparum): 1800 nM; Selectivity ratio (FM3A [2]): 7

From ChEMBL document CHEMBL1135896, “Synthesis and notable antimalarial activity of acyclic peroxides, L-(alkyldioxy)-L-(methyldioxy)cyclododecanes” (J Med Chem, 2002)
